Tested on: MS2 coat protein
Experiment: apparent Kd, MS2 coat protein; higher = weaker binding; RNA-MaP array; FMN 200 µM where present
Summary of the method: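 On Illumina sequencing-chip clusters, designs were transcribed by stalled E. coli RNA polymerase and titrated with SNAP-549-labelled MS2 coat protein (0.7 or 1.5 nM, doubling to 3 µM), without and then with constant ligand, in 100 mM Tris-HCl pH 7.5, 80 mM KCl, 4 mM MgCl2, BSA, DTT, yeast tRNA and Tween-20. Apparent Kd is the median of filtered per-cluster curve fits to green signal normalised to red-channel RNA signal and control-cluster median Fmax.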

[1] = designed as: ON switch for flavin mononucleotide, no ligand
[2] = ligand present: flavin mononucleotide, designed as: ON switch for flavin mononucleotide
[3] = designed as: OFF switch for flavin mononucleotide, no ligand
[4] = ligand present: flavin mononucleotide, designed as: OFF switch for flavin mononucleotide

Sequence | apparent Kd [1] | apparent Kd [2] | apparent Kd [3] | apparent Kd [4]
AAAAAACAUGAGGAUCACCCAUGUAAAAAAAUGGGAGGAUAUCUGAAUUAAUUAAAUUAAGGAGAAGGCCUAAAAA | 239 nM | 31.9 nM | – | –
AAAAAACAUGAGGAUCACCCAUGUAAGGAUAUGACUUAAAUAAAGAAAGAAGAAAUAGUCAGAAGGUACAAAUA | – | – | 45.3 nM | 51.1 nM
AAAAAACAUGAGGAUCACCCAUGUCAAAAGACAUGAGGAUAUGUACAGACUUCGGUCUGUACAGAAGGCAUGUCUU | 25.7 nM | 18.4 nM | – | –
AAAAAAUAAGGAUAUACAUUUCGGGAAAUUUUUACAAAAAAACAUGAGGAUCACCCAUGUAGAAGGUAUAAAAA | – | – | 23.2 nM | 20.1 nM
AAAAAGAUAGGAUAUACAUGAAAAAAAAAAAAAAAAAAAAGACAUGAGGAUCACCCAUGUAGAAGGGUCAAAAA | – | – | 133 nM | 124 nM
AAAAAGCGAGGAUAUACAAAAGAGCGAAAGCUCAAAAGGAAACAUGAGGAUCACCCAUGUAGAAGGCGCAAGAA | – | – | 21.7 nM | 20.3 nM
AAAAAGCGAGGAUAUACAUGAGGAUCACCCAUGUAAAAAACAUGGGAUGAAACAUCAUGUAGAAGGCGCAAAAA | – | – | 22.6 nM | 26 nM
AAAAAGGCAGGAUAUACAAAAAAAAAAAAAAAAAAGGAGGGACAUGAGGAUCACCCAUGUAGAAGGGCCAAAAA | – | – | 66.5 nM | 134 nM
AAAAAGGCAGGAUAUACAAAAAAGAGAAGAGAGGAGGAGGGACAUGAGGAUCACCCAUGUAGAAGGGCCAAAAA | – | – | 31.5 nM | 37.4 nM
AAAAAGGCAGGAUAUACAUGAGGAUCACCCAUGUAAAGAAAAGAAAGAUCCAAAGAAAGUAGAAGGGCCAAAAA | – | – | 74.8 nM | 286 nM
AAAAAGUCAGGAUAUAGAAAAGGUCACGAAAGUGACAAAGGCUAGAAGGGACAUGAGGAUCACCCAUGUAAAAA | – | – | 31.9 nM | 31.1 nM
AAAAAGUCAGGAUAUCCAAAAAAAAAAAAAAAAAAAAAAAAGGAGAAGGGACAUGAGGAUCACCCAUGUAAAAA | – | – | 77.9 nM | 85.3 nM
AAAAAGUCAGGAUAUUCGGAUAGGAAAACGAAAACCUAUCCGAAGAAGGGACAUGAGGAUCACCCAUGUAAAAA | – | – | 27.4 nM | 46.5 nM
AAAAAGUGAGGAUAUACAUGAGGAUCACCCAUGUGAAAUCGGAAAAAAAACGAAAAAAGUAGAAGGCACAAAAA | – | – | 25.3 nM | 24.5 nM
AAAACAUGAGGAUCACCCAUGUAAAGAUCGGUUAAUAGAAGUGAGGAUAUGCUUAAUAUAAGGUAGCAGAAGGCACUGGGUACA | 23.3 nM | 25.7 nM | – | –
AAAACGGCACGUCCCGUGCCAACUACAGAAGGCCAACAUGAGGAUCACCCAUGUACAAACUAGAUGGAGGAUAUGUAGGUUCUA | 6.19 nM | 4.24 nM | – | –
AAAACUCACGUAGGAUAUCAUUCCUUAAGGUAGUGAGAAGGACGUGACUACAUGUCCUUGAACAUGAGGAUCACCCAUGUAGGC | – | – | 49.5 nM | 55.4 nM
AAAAGACAUGAGGAUCACCCAUGUAAAAACGUGGGAGGAUAUGUAUGGAAACCAGACUGUACAGAAGGCCUUUGUC | 138 nM | 164 nM | – | –
AAAAGACAUGAGGAUCACCCAUGUGAAAACGUGCAAGGAUAUGUGUGGAAACCGUACUAUACAGAAGGUGUGUGUC | 32 nM | 41.8 nM | – | –

Sequence | apparent Kd [1] | apparent Kd [2] | apparent Kd [3] | apparent Kd [4]
AAAAGAUAAGCAGGAUAUCGAACAACUCAUGGGCUAUGCCAUCCGCACAUGAGGAUCACCCAUGUCGAGAAGGGCUAAGAGUAG | – | – | 9.82 nM | 25.8 nM
AAAAGCAGAGGAUAUACAUAAUUAUGACGAAAGUCAUAAAAACAUGAGGAUCACCCAUGUAGAAGGCUGCAAAA | – | – | 24.4 nM | 34.1 nM
AAAAGCUCAGGAUAUACGGUCUGUUGUUGAGAAAUAAAAAAACAUGAGGAUCACCCAUGUAGAAGGGAGCGAAA | – | – | 79.5 nM | 160 nM
AAAAGGAUCUAACACGACGGGUCACCAGAAGGGACAUUGGCACAUGAGGAUCACCCAUGUCUAGGUCAGGAUAUGGGAUCAAGA | 72.3 nM | 10.4 nM | – | –
AAACCACAUGAGGAUCACCCAUGUGAGGAUAUGAUACUAUGUACUUCGGUACAUAGUAUCAGAAGGCAUGUGGA | – | – | 180 nM | 130 nM
AAACCUAUAGGAUAUACAUGAGGAUCACCCAUGUUGCGAUUUUUUAGGUAACAGAUCCGUAGAAGGGUAGGGCA | – | – | 29.7 nM | 46.9 nM
AAACUACUAGGAUAUACAACGGUGUCCUAACUACUAAGAAAACAUGAGGAUCACCCAUGUAGAAGGAGUAGUGA | – | – | 34.5 nM | 62.3 nM
AAAGAAAAACUAGAGGAUAUCCGAGUGGUAACAUGAGGAUCACCCAUGUGAUGAAAGGAACAUGAGGAGAAGGCUAGAAGAAAAA | 21.7 nM | 8.11 nM | – | –
AAAGAAAGGUCAGGAUAUCCGUUAGUCGCGCAAGGAGAAGGGACCUCAUGGGUGCUGACACAUGAGGAUCACCCAUGUAAAAUA | – | – | 65.5 nM | 23.1 nM
AAAGACAGACAUGAGGAUCACCCAUGUUACGAAGAUAAUGGGAGAAGGGCGAUUGCAAAGCAAUCGCAGGAUAUUCAUAUUGUC | 39.6 nM | 10.8 nM | – | –
AAAGUAAACGAAGGAUAUGGUUACAUGAGGAUCACCCAUGUAAUGGUUGUGAUAUUGAUUAAGUUCCAGAAGGUCGUAUACAUA | – | – | 199 nM | 371 nM
AAAGUUCGAGGAUAUCUACUUAGCUACAUGAGGAUCACCCAUGUUAUCCUCCCGCUGGGAAGAGAAGGCGGUUAAA | – | – | 36.5 nM | 210 nM
AAAGUUGGUAGGCCCUUGGAACAUGAGGAUCACCCAUGUAAGGAGGAUAUGCCCGGUACCCGCUGGCAGAAGGCCUUAUAAGAA | – | – | 20.5 nM | 143 nM
AAAGUUUAAGCAGGAUAUCGACCAUUCCUUGAUGCUUCAUUGGUGCACAUGAGGAUCACCCAUGUCGAGAAGGGCUAUGAAGCU | – | – | 15.6 nM | 47.4 nM
AAAUAAAGCAGUGUAUUAAGAUCACAUGAGGAUCACCCAUGUAGAAGGCUCGAGCAAAAUGCUCGAGAGGAUAUACAACACUGC | – | – | 10.2 nM | 195 nM
AAAUAAAUGACUAAGGAUAUAUCAGAGAAAACAUGAGGAUCACCCAUGUAAUAAUAAAAAGGGUGAUAGAAGGUAGUCAACAAACA | 222 nM | 44.5 nM | – | –
AAAUACGGUCAAGGAUAUGUAUAAAAGAUAAGAAAACAUGAGGAUCACCCAUGUAUAUGGUGGGAACAGAAGGUGAAUAAGUAA | – | – | 182 nM | 142 nM
AAAUAGCUAGAGGAUAUCGGAUAGGAUUUACUACGAGAAGGUUAGACAUGAGGAUCACCCAUGUUCUGUUGGGA | – | – | 41.5 nM | 39.2 nM
AAAUAGUCAGGAUAUACAUGAGGAUCACCCAUGUAAACUUUUAGUUUAAUUUGAAUGUGUAGAAGGGACAUUAA | – | – | 28.1 nM | 33 nM

Sequence | apparent Kd [1] | apparent Kd [2] | apparent Kd [3] | apparent Kd [4]
AAAUCCGCUGAGGAUAUUAUGAGUGAGAGCUCAUGAGAAGGCGGUACAUGAGGAUCACCCAUGUCUAUGGGCAA | – | – | 419 nM | 292 nM
AAAUCUGCUGAGGAUAUGAUGACUGAGAGGUCAUCAGAAGGCGGUACAUGAGGAUCACCCAUGUCUAUGGGCAA | – | – | 310 nM | 659 nM
AAAUGCAUAAAGGACACAUGAGGAUCACCCAUGUUUCUGUUCAAGGAUAUGAGGUGAAUGAUCCGUCAGAAGGUGAACUUGCUU | 180 nM | 400 nM | – | –
AAAUGCCUGUCGAUGCUCGACAUGAGGAUCACCCAUGUAUAGCAGGAUAUGCAGAACUGACUCGUGCAGAAGGGCUAUACCUAC | – | – | 17.8 nM | 37.4 nM
AAAUGCUGAGGAUAUACAUGAGGAUCACCCAUGUACUAAACUCGCAAGGGCAUCCGGUGUAGAAGGCAGCCUCA | – | – | 17.3 nM | 39.7 nM
AAAUUUAACGAAGGAUAUGCUGACAUGAGGAUCACCCAUGUGUGCUUUGUGUUGCUGAAACGGGAGCAGAAGGUCGUAUACAUA | – | – | 82.5 nM | 82.5 nM
AACAAGUCAGGAUAUCAUACUAAUCACUUGCUUUAAAUGUAUGAGAAGGGACAUGAGGAUCACCCAUGUAAAGA | – | – | 32.5 nM | 35.9 nM
AACAGCACAGGAUAUACAUGAGGAUCACCCAUGUGAGAAUUAAGUAGAUUGCCACAGAGUAGAAGGGUGCUGGA | – | – | 53.7 nM | 104 nM
AACAGGACAGGAUAUACAUGAGGAUCACCCAUGUAGGAAUUAAGCAGCGUACCACACAGUAGAAGGGUCAUGGA | – | – | 35.5 nM | 34.6 nM
AACAGUACAGGAUAUACAUGAGGAUCACCCAUGUGAAGAAUAAGUGGAGUACCACAAAGUAGAAGGGUACUGGA | – | – | 26.7 nM | 132 nM
AACAGUACAGGAUAUACAUGAGGAUCACCCAUGUGAGAAUUAAGUGGAAAACCACAAAGUAGAAGGGUACUGGA | – | – | 29.8 nM | 269 nM
AACAUGAGGAUCACCCAUGUCCCACCAGAAGGCUGGCGGUCAUGGGAAAGGCCACGACAAAUAACAGAGGAUAUGGUGAAUGCA | 168 nM | 33.2 nM | – | –
AACCGGGAGAAGCAGGAUAUUGCCUCUUCAACAUGAGGAUCACCCAUGUAAGUAAAUUGACGAUACAAGAAGGGCUGCUCCUUAC | 118 nM | 38.1 nM | – | –
AACCUACAUGAGGAUCACCCAUGUAUCUGAGGCACAGGAUAUCGACAGGCAAGACACCUGCGAGAAGGGUGACCUC | 94 nM | 39.9 nM | – | –
AACGACUGAGGAUAUACAUGAGGAUCACCCAUGUAUUGAAAUACGUGCUUGGUCAACUGUAGAAGGCAGAAUAA | – | – | 15.7 nM | 40.6 nM
AACGAGCAAGAUUAUUAUGAAUAAACAUGAGGAUCACCCAUGUAGGAUAUGCAGUGGAAUACACUGCAGAAGGACAAAAGCUCG | – | – | 6.49 nM | 12.9 nM
AACGCCAGUGAGAAGGCAUGUUCACAUGAGGAUCACCCAUGUAUACUCAUGAGGAUAUCAAAUGCGGACCAAAAUAAAAUAAGA | 464 nM | 26.6 nM | – | –
AACGCGUCAGGAUAUGCCAUAAAUUACCUAGUACGACCAUAGCAGAAGGGACAUGAGGAUCACCCAUGUAAAUA | – | – | 40.5 nM | 28.3 nM

From the EternaBench riboswitch data
